In brackets after ≈: the same amount, converted by molar mass.
System: HepG2
Assay: Cytotoxicity against human HepG2 cells after 12 days by methylene blue colorimetric method
Assay type: functional, cell-based
Conditions: HepG2, 288 h
In short: (§1)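 Hep G2 and HBV-transfected Hep G2 (Hep 2,2,15) cells were grown in RPMI 1640 or DMEM with 10% FCS, 100 units/mL penicillin and 100 µg/mL streptomycin, at 37 °C in humidified 5% CO2. Viability was measured by methylene blue staining, read at 592 nm. IC50 is the concentration giving 50% lower absorbance than drug-free controls.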

Going from `CCCCC(O)C(O)C/C=C\CC[C@H](O)[C@@H]1CC[C@@H](CCCCCCCCCCCC[C@@H](O)CC2=C[C@H](C)OC2=O)O1` (stereo partly specified) [MURICIN F] to `CCCCCCCC(O)C(O)CC[C@H](O)[C@@H]1CC[C@@H](CCCCCCCCCC[C@@H](O)CC2=C[C@H](C)OC2=O)O1` (stereo partly specified) [MURICIN D], the IC50 falls from 0.0428 µg/mL (≈ 0.0719 µM) to 0.00066 µg/mL (≈ 0.00116 µM) (65-fold).

First: CCCCCCCCCCCCCC[C@@H](O)[C@H]1CC[C@H]([C@H](O)CC[C@H](O)CCCCCCCC2=C[C@H](C)OC2=O)O1 [LONGIFOLICIN]
Second: CCCCCCCCCCCC[C@@H](O)[C@H]1CC[C@H]([C@H](O)CCCC[C@H](O)CCCCCCCC2=C[C@H](C)OC2=O)O1 [COROSSOLINE]
The IC50 of the first is 870-fold lower: 0.000404 µg/mL (≈ 0.000695 µM) for the first, 0.353 µg/mL (≈ 0.608 µM) for the second.

Compared with `CCCCCCCCCCCCC(O)C(O)CCC(O)C1CCC(CCCCCCC[C@@H](O)CC2=C[C@H](C)OC2=O)O1` (mixture of isomers) [MURICATETROCIN A/B], `CCCCCCCCCCCC[C@@H](O)[C@H]1CC[C@@H]([C@@H](O)CCCCC(=O)CCCCCCCC2=C[C@H](C)OC2=O)O1` [COROSSOLONE] is 9.7-fold higher in IC50: 0.0495 µg/mL for the first, 0.48 µg/mL (≈ 0.829 µM) for the second.

System: not listed separately
Assay: Cytotoxicity against human HepG2(2.2.15) cells after 12 days by methylene blue colorimetric method
Assay type: functional, cell-based
Conditions: HepG2 2.2.15, 288 h
In short: as §1

`CCCCCC(O)C(O)CCCCCC[C@@H](O)[C@H]1CC[C@H](CCCCCCCCCC[C@@H](O)CC2=C[C@H](C)OC2=O)O1` (stereo partly specified) [MURICIN A] and `CCCCCC(O)C(O)CCCCCC[C@H](O)[C@@H]1CC[C@H](CCCCCCCCCC[C@H](O)CC2=C[C@H](C)OC2=O)O1` (stereo partly specified) [MURICIN B] are within 1.5-fold of each other in IC50: 5.13 ng/mL (≈ 0.00859 µM) for the first, 4.29 ng/mL (≈ 0.00719 µM) for the second.

First: CCCCC(O)C(O)C/C=C\CC[C@H](O)[C@@H]1CC[C@@H](CCCCCCCCCCCC[C@@H](O)CC2=C[C@H](C)OC2=O)O1 (stereo partly specified) [MURICIN F]
Second: CCCCCCCC(O)C(O)CC[C@H](O)[C@@H]1CC[C@@H](CCCCCCCCCC[C@@H](O)CC2=C[C@H](C)OC2=O)O1 (stereo partly specified) [MURICIN D]
The IC50 of the first is 12-fold lower: 3.86 ng/mL (≈ 0.00649 µM) for the first, 48 ng/mL (≈ 0.0844 µM) for the second.

Going from `CCCCCCCCCCCCCC[C@@H](O)[C@H]1CC[C@H]([C@H](O)CC[C@H](O)CCCCCCCC2=C[C@H](C)OC2=O)O1` [LONGIFOLICIN] to `CCCCCCCCCCCC[C@@H](O)[C@H]1CC[C@H]([C@H](O)CCCC[C@H](O)CCCCCCCC2=C[C@H](C)OC2=O)O1` [COROSSOLINE], the IC50 rises from 4.9 ng/mL (≈ 0.00844 µM) to 234 ng/mL (≈ 0.403 µM) (48-fold).

`CCCCCCCC(O)C(O)CC[C@H](O)[C@@H]1CC[C@H](CCCCCCCCCCCC[C@@H](O)CC2=C[C@H](C)OC2=O)O1` (stereo partly specified) [MURICIN C] and `CCCCCCCCCCCCC(O)C(O)CCC(O)C1CCC(CCCCCCC[C@@H](O)CC2=C[C@H](C)OC2=O)O1` (mixture of isomers) [MURICATETROCIN A/B] are within 1.5-fold of each other in IC50: 3.87 ng/mL (≈ 0.00648 µM) for the first, 4.83 ng/mL for the second.

Going from `CCCCCCCCCCCC[C@@H](O)[C@H]1CC[C@@H]([C@@H](O)CCCCC(=O)CCCCCCCC2=C[C@H](C)OC2=O)O1` [COROSSOLONE] to `COc1cccc2c1C(=O)c1c(O)c3c(c(O)c1C2=O)C[C@@](O)(C(=O)CO)C[C@@H]3O[C@H]1C[C@H](N)[C@H](O)[C@H](C)O1` [DOXORUBICIN], the IC50 rises from 284 ng/mL (≈ 0.491 µM) to 450 ng/mL (≈ 0.828 µM) (1.6-fold).

Source: ChEMBL document CHEMBL1155724, “Novel cytotoxic annonaceous acetogenins from Annona muricata” (J Nat Prod, 2001)
